Activity calls are given as the source filed them. The rule behind the calls is not given here.
Legend:
Rattus norvegicus [1] = assay: Antilipidemic activity in 48-hrs starved normal Sprague-Dawley rat model assessed as plasma cholesterol level at 0.124 mmol/kg, po (reference value: 88.7 +/- 6.9 mg/dL); type: functional
Rattus norvegicus [2] = assay: Antilipidemic activity in 48-hrs starved normal Sprague-Dawley rat model assessed as plasma triglyceride level at 0.124 mmol/kg, po (reference value: 20.8 +/- 5.5 mg/dL); type: functional
Rattus norvegicus [3] = assay: Antilipidemic activity in normal Sprague-Dawley rat assessed at 0.4 mmol/kg, po bid for 7 days; type: functional, organism-based
[4] = Drug metabolism in Sprague-Dawley rat serum assessed as esterase-mediated hydrolysis measured after 5 mins; type: ADME, cell-free
Procedure, shortened: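 Pooled serum from ether-anesthetized male Sprague-Dawley rats (300–350 g; aortic blood with EDTA). 0.1 mL of 0.05 M ethanolic stock added to 6.0 mL serum, 37 °C with shaking; samples at 0, 5, 10, 30, 60 min extracted into isooctane–EtOH (95:5) with saturated NaCl; loss of parent read at 250 nm.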

[5] = Drug metabolism in Ringer bicarbonate buffer assessed as hydrolysis at pH 7.4 measured after 60 mins; type: physicochemical; conditions: read-out: Drug metabolism
Procedure, shortened: (§1)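 Nonenzymatic hydrolysis: 0.1 mL of 0.05 M ethanolic stock added to 6.0 mL Ringer bicarbonate buffer, pH 7.4, 37 °C with shaking. Aliquots at 0–60 min extracted into isooctane–EtOH (95:5) with saturated NaCl; disappearance of parent tracked at 250 nm.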

Rattus norvegicus [6] = assay: Antilipidemic activity in sucrose-fed Sprague-Dawley rat assessed as serum triglyceride level at 0.4 mmol/kg, po bid for 7 days measured on day 0 (reference value: 157.1 +/- 77.8 mg/dL); type: functional
Rattus norvegicus [7] = assay: Antilipidemic activity in sucrose-fed Sprague-Dawley rat assessed as serum cholesterol level at 0.4 mmol/kg, po bid for 7 days measured on day 0 (reference value: 69 +/- 9 mg/dL); type: functional
Rattus norvegicus [8] = assay: Antilipidemic activity in sucrose-fed Sprague-Dawley rat assessed as serum cholesterol level at 0.4 mmol/kg, po bid for 7 days measured on day 7 (reference value: 92 +/- 22 mg/dL); type: functional
Rattus norvegicus [9] = assay: Antilipidemic activity in sucrose-fed Sprague-Dawley rat assessed as serum triglyceride level at 0.4 mmol/kg, po bid for 7 days measured on day 7 (reference value: 115.6 +/- 19.4 mg/dL); type: functional
Rattus norvegicus [10] = assay: Modulation of cholesterol level in sucrose-fed Sprague-Dawley rat liver at 0.4 mmol/kg, po bid for 7 days (reference value: 1.81 to 2.17 mg/g); type: functional
Rattus norvegicus [11] = assay: Modulation of triglyceride level in sucrose-fed Sprague-Dawley rat liver at 0.4 mmol/kg, po bid for 7 days (reference value: 7.26 to 8.29 mg/g); type: functional
Rattus norvegicus [12] = assay: Modulation of HMG-CoA reductase activity in sucrose-fed Sprague-Dawley rat liver assessed as mevalonic acid formation using DL-3-hydroxy-3-methylglutaryl-3-14C-CoA as substrate at 0.4 mmol/kg, po bid for 7 days (reference value: 8.27 to 8.3 nmol/mg/hr); type: functional
Rattus norvegicus [13] = assay: Modulation of liver to body weight ratio in sucrose-fed Sprague-Dawley rat at 0.4 mmol/kg, po bid for 7 days (reference value: 3.88 to 4.06%); type: functional
Rattus norvegicus [14] = assay: Modulation of liver weight in sucrose-fed Sprague-Dawley rat at 0.4 mmol/kg, po bid for 7 days (reference value: 11.30 to 13.16 gms); type: functional
Rattus norvegicus [15] = assay: Modulation of liver microsomal protein level in sucrose-fed Sprague-Dawley rat at 0.4 mmol/kg, po bid for 7 days measured per gm of tissue (reference value: 25.0 to 27.2 mg); type: functional
Rattus norvegicus [16] = assay: Modulation of ethylmorphine N-demethylase activity in sucrose-fed Sprague-Dawley rat liver microsomes assessed as formaldehyde formation using ethylmorphine as substrate at 0.4 mmol/kg, po bid for 7 days (reference value: 6.40 to 9.36 nmol/mg/min); type: functional
Rattus norvegicus [17] = assay: Modulation of cytochrome b5 activity in sucrose-fed Sprague-Dawley rat liver microsomes at 0.4 mmol/kg, po bid for 7 days measured per mg of protein (reference value: 0.185 to 0.213 nmol); type: functional
Procedure, shortened: (§2)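 Sucrose-fed male rats dosed orally 0.4 mmol/kg twice daily for 7 days, controls vehicle; livers taken under ether anesthesia, microsomes prepared. Cytochrome P-450 and b5 estimated by the Kinoshita–Horie procedure, per mg microsomal protein. Mean ± SD, n = 5; Student's t test.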

Rattus norvegicus [18] = assay: Modulation of cytochrome-P450 activity in sucrose-fed Sprague-Dawley rat liver microsomes at 0.4 mmol/kg, po bid for 7 days measured per mg of protein (reference value: 0.477 to 0.593 nmol); type: functional; procedure, shortened: as §2
Rattus norvegicus [19] = assay: Modulation of NADPH-cytochrome c reductase activity in sucrose-fed Sprague-Dawley rat liver microsomes assessed as cytochrome c reduction at 0.4 mmol/kg, po bid for 7 days (reference value: 202.5 +/- 27.9 nmol/mg/min); type: functional
Rattus norvegicus [20] = assay: Antilipidemic activity in Triton WR-1339-induced hyperlipidemic Sprague-Dawley rat model assessed as plasma cholesterol level at 0.124 mmol/kg, po (reference value: 166 +/- 17.8 mg/dL)
Rattus norvegicus [21] = assay: Antilipidemic activity in Triton WR-1339-induced hyperlipidemic Sprague-Dawley rat model assessed as plasma triglyceride level at 0.124 mmol/kg, po (reference value: 98.5 +/- 16.9 mg/dL)
Rattus norvegicus [22] = assay: Modulation of triglyceride level in sucrose-fed Sprague-Dawley rat liver at 0.4 mmol/kg, po bid for 7 days (reference value: 8.29 +/- 2.24 mg/g); type: functional
Rattus norvegicus [23] = assay: Modulation of HMG-CoA reductase activity in sucrose-fed Sprague-Dawley rat liver assessed as mevalonic acid formation using DL-3-hydroxy-3-methylglutaryl-3-14C-CoA as substrate at 0.4 mmol/kg, po bid for 7 days (reference value: 8.27 +/- 1.18 nmol/mg/hr); type: functional
Rattus norvegicus [24] = assay: Modulation of liver to body weight ratio in sucrose-fed Sprague-Dawley rat at 0.4 mmol/kg, po bid for 7 days (reference value: 4.06 +/- 0.25%); type: functional
Rattus norvegicus [25] = assay: Modulation of liver weight in sucrose-fed Sprague-Dawley rat at 0.4 mmol/kg, po bid for 7 days (reference value: 13.16 +/- 0.61 gms); type: functional
Rattus norvegicus [26] = assay: Modulation of liver microsomal protein level in sucrose-fed Sprague-Dawley rat at 0.4 mmol/kg, po bid for 7 days measured per gm of tissue (reference value: 25.0 +/- 2.5 mg); type: functional
Rattus norvegicus [27] = assay: Modulation of ethylmorphine N-demethylase activity in sucrose-fed Sprague-Dawley rat liver microsomes assessed as formaldehyde formation using ethylmorphine as substrate at 0.4 mmol/kg, po bid for 7 days (reference value: 9.36 +/- 0.50 nmol/mg/min); type: functional
Rattus norvegicus [28] = assay: Modulation of cytochrome b5 activity in sucrose-fed Sprague-Dawley rat liver microsomes at 0.4 mmol/kg, po bid for 7 days measured per mg of protein (reference value: 0.213 +/- 0.032 nmol); type: functional; procedure, shortened: as §2
Rattus norvegicus [29] = assay: Modulation of cytochrome-P450 activity in sucrose-fed Sprague-Dawley rat liver microsomes at 0.4 mmol/kg, po bid for 7 days measured per mg of protein (reference value: 0.593 +/- 0.059 nmol); type: functional; procedure, shortened: as §2
Rattus norvegicus [30] = assay: Antilipidemic activity in normal Sprague-Dawley rat assessed as serum cholesterol level at 0.4 mmol/kg, po bid for 7 days (reference value: 59.1 to 81.6 mg/dL); type: functional
Procedure, shortened: (§3)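 Normal male Sprague-Dawley rats dosed orally twice daily, 0.4 mmol/kg […], for 7 days; controls received vehicle. Serum cholesterol and triglycerides measured at end of treatment; two separate experiments. Mean ± SD, n = 5; Student's t test vs control.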

Rattus norvegicus [31] = assay: Antilipidemic activity in normal Sprague-Dawley rat assessed as serum triglyceride level at 0.4 mmol/kg, po bid for 7 days (reference value: 61.2 to 69.1 mg/dL); type: functional; procedure, shortened: as §3
Rattus norvegicus [32] = assay: Modulation of cholesterol level in normal Sprague-Dawley rat liver at 0.4 mmol/kg, po bid for 7 days (reference value: 2.73 to 3.28 mg/g); type: functional
Rattus norvegicus [33] = assay: Modulation of triglyceride level in normal Sprague-Dawley rat liver at 0.4 mmol/kg, po bid for 7 days (reference value: 2.73 to 3.36 mg/g); type: functional
Rattus norvegicus [34] = assay: Modulation of HMG-CoA reductase activity in normal Sprague-Dawley rat liver assessed as mevalonic acid formation using DL-3-hydroxy-3-methylglutaryl-3-14C-CoA as substrate at 0.4 mmol/kg, po bid for 7 days (reference value: 49.1 +/- 6.7 nmol/mg/hr); type: functional
Rattus norvegicus [35] = assay: Modulation of liver to body weight ratio in normal Sprague-Dawley rat at 0.4 mmol/kg, po bid for 7 days (reference value: 4.21 to 4.59%); type: functional
Rattus norvegicus [36] = assay: Modulation of liver weight in normal Sprague-Dawley rat at 0.4 mmol/kg, po bid for 7 days (reference value: 6.73 to 8.71 gms); type: functional
Rattus norvegicus [37] = assay: Modulation of liver microsomal protein level in normal Sprague-Dawley rat at 0.4 mmol/kg, po bid for 7 days measured per gm of tissue (reference value: 25.4 to 29.0 mg); type: functional
[38] = Drug metabolism in Sprague-Dawley rat serum assessed as esterase-mediated hydrolysis at 0.05 M measured after 5 mins; type: ADME, cell-free; conditions: read-out: Drug metabolism
[39] = Drug metabolism in Ringer bicarbonate buffer assessed as hydrolysis at 0.05 M at pH 7.4 measured after 60 mins; type: physicochemical; procedure, shortened: as §1
Rattus norvegicus [40] = assay: Antilipidemic activity in 48-hrs starved normal Sprague-Dawley rat model assessed as plasma cholesterol level at 0.124 mmol/kg, po (reference value: 90.1 +/- 8.8 mg/dL); type: functional
Rattus norvegicus [41] = assay: Antilipidemic activity in 48-hrs starved normal Sprague-Dawley rat model assessed as plasma triglyceride level at 0.124 mmol/kg, po (reference value: 20.9 +/- 11.3 mg/dL); type: functional
Rattus norvegicus [42] = assay: Modulation of cholesterol level in sucrose-fed Sprague-Dawley rat liver at 0.4 mmol/kg, po bid for 7 days (reference value: 2.17 +/- 0.26 mg/g); type: functional
Rattus norvegicus [43] = assay: Antilipidemic activity in Triton WR-1339-induced hyperlipidemic Sprague-Dawley rat model assessed as plasma cholesterol level at 0.124 mmol/kg, po (reference value: 183 +/- 101 mg/dL)
Rattus norvegicus [44] = assay: Antilipidemic activity in Triton WR-1339-induced hyperlipidemic Sprague-Dawley rat model assessed as plasma triglyceride level at 0.124 mmol/kg, po (reference value: 156 +/- 184 mg/dL)

SMILES: CCOC(=O)C(C)(C)Oc1ccc(Cl)cc1 [CLOFIBRATE]
- Activity (Rattus norvegicus [1]): 87 mg/dL
- Activity (Rattus norvegicus [2]): 24.1 mg/dL
- Activity (Rattus norvegicus [3]): Active
- metabolised at 5 min [4]: > 90%
- degraded at 1 h [5]: < 20%
- Activity (Rattus norvegicus [6]): 153 mg/dL
- Activity (Rattus norvegicus [7]): 74 mg/dL
- Activity (Rattus norvegicus [8]): 36 mg/dL
- Activity (Rattus norvegicus [9]): 50.2 mg/dL
- Activity (Rattus norvegicus [10]): 1.76 mg/g
- Activity (Rattus norvegicus [11]): 3.05 mg/g
- Activity (Rattus norvegicus [12]): 2.7 nmol/mg/h
- Activity (Rattus norvegicus [13]): 5.01%
- Activity (Rattus norvegicus [14]): 14.32 g
- Activity (Rattus norvegicus [15]): 29.2 mg
- Activity (Rattus norvegicus [16]): 7.91 nmol/mg/min
- Activity (Rattus norvegicus [17]): 0.169 nmol
- Activity (Rattus norvegicus [18]): 0.806 nmol
- Activity (Rattus norvegicus [19]): 308.3 nmol/mg/min
- Activity (Rattus norvegicus [20]): 93.2 mg/dL
- Activity (Rattus norvegicus [21]): 22.3 mg/dL

SMILES: O=C1OCCC12Cc1cc(Cl)ccc1O2 (stereo not drawn)
- Activity (Rattus norvegicus [22]): 10.02 mg/g
- Activity (Rattus norvegicus [23]): 7.1 nmol/mg/h
- Activity (Rattus norvegicus [24]): 4.18%
- Activity (Rattus norvegicus [25]): 13.16 g
- Activity (Rattus norvegicus [26]): 27.8 mg
- Activity (Rattus norvegicus [27]): 9.8 nmol/mg/min
- Activity (Rattus norvegicus [28]): 0.173 nmol
- Activity (Rattus norvegicus [29]): 0.55 nmol
- Activity (Rattus norvegicus [30]): 58.6 mg/dL
- Activity (Rattus norvegicus [31]): 66.5 mg/dL
- Activity (Rattus norvegicus [32]): 3.18 mg/g
- Activity (Rattus norvegicus [33]): 3.17 mg/g
- Activity (Rattus norvegicus [34]): 45 nmol/mg/h
- Activity (Rattus norvegicus [35]): 4.5%
- Activity (Rattus norvegicus [36]): 7.87 g
- Activity (Rattus norvegicus [37]): 27.3 mg
- metabolised at 5 min [38]: > 90%
- degraded at 1 h [39]: < 20%
- Activity (Rattus norvegicus [6]): 142 mg/dL
- Activity (Rattus norvegicus [40]): 91.8 mg/dL
- Activity (Rattus norvegicus [7]): 67 mg/dL
- Activity (Rattus norvegicus [41]): 18.5 mg/dL
- Activity (Rattus norvegicus [8]): 103 mg/dL
- Activity (Rattus norvegicus [9]): 121.5 mg/dL
- Activity (Rattus norvegicus [42]): 2.32 mg/g
- Activity (Rattus norvegicus [43]): 131 mg/dL
- Activity (Rattus norvegicus [44]): 20.6 mg/dL

Reference: ChEMBL document CHEMBL3244279, “Synthesis and pharmacological evaluation of a clofibrate-related tricyclic spirolactone, 5-chloro-4',5-dihydrospiro[benzofuran-2(3H),3'(2'H)-furan]-2'-one” (J Med Chem, 1978)
